# Shown are actives, neighbours in structure and some others; about 2.4% of the full set was active somewhere.
# MC4R antagonist: MC4R antagonists of cAMP signaling, primary screen, cell-based, TR-FRET, antagonist arm of biased-ligand search. Melanocortin receptor 4 (Homo sapiens), P32245. MC4R-expressing cells, MTII-stimulated cAMP, LANCE TR-FRET. inhibition, % at 6.5 µM. 360,000 compounds, 0.48% hits;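 active means inhibition above its plate's cutoff, the mean of tested wells on that plate plus 3 SD, cut at about 29% in these data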;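 further: 0% = Melanotan II alone and 100% = Melanotan II plus saturating MCL0020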
# Target sequence (P32245 whole entry, looked up): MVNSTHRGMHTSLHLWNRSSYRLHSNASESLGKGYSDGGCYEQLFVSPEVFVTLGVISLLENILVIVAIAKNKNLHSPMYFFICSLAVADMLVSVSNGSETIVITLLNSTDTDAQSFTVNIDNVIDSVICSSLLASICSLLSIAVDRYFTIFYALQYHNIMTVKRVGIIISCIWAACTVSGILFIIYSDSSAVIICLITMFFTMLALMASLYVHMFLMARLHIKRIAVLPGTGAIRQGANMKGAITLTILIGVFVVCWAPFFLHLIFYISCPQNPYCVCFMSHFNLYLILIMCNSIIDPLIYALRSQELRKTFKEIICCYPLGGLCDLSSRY
#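 Assay system: U2OS-MC4R stable cell line; Also added: Melanotan II; Technique: Eu-cAMP/anti-cAMP TR-FRET, emission 671 nm; Times: 30-min compound, 1-h challenge, 1-h detection, room temperature.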
# Tb MetRS inh: T. brucei MetRS inhibitors, primary screen, biochemical, luminescence. methionyl-tRNA synthetase (Trypanosoma brucei brucei). purified T. brucei MetRS, ATP depletion, Kinase-Glo luminescence. inhibition, % at 11.9 µM. 360,000 compounds, 0.4% hits. AID 624268, 2012;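 active means inhibition above a per-plate cutoff of the control wells' mean inhibition plus 3 SD, cut at about 5.5% in these data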;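 further: 0% = DMSO wells median and 100% = median of wells with control inhibitor compound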
#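 System: purified T. brucei MetRS enzyme / Detection: Kinase-Glo luciferase luminescence reporting remaining unconsumed ATP / Medium: HEPES buffer with MgCl2, KCl, DTT, spermine, BSA, pyrophosphatase / Replication: singlicate, one well per compound / Evaluation: percent inhibition relative to median high and low control wells / Schedule: 2 h aminoacylation at 25 °C after 15 min preincubation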
# NTR1 ag: agonists of human NTR1, primary screen, imaging, U2OS cells, beta-arrestin-GFP, high content; Neurotensin receptor type 1 (Homo sapiens), P30989; NTR1-U2OS beta-arrestin-GFP spot imaging, agonist mode; activation, % at 20 µM; 330,000 compounds, 0.17% hits; AID 493036, 2011;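 active means activation at or above 40% of the spot to cytoplasm intensity ratio, with at least 20 cells analyzed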;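 further: 0% = DMSO without peptide and 100% = 100 nM NTR1 peptide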
# Target sequence (P30989 whole entry, looked up): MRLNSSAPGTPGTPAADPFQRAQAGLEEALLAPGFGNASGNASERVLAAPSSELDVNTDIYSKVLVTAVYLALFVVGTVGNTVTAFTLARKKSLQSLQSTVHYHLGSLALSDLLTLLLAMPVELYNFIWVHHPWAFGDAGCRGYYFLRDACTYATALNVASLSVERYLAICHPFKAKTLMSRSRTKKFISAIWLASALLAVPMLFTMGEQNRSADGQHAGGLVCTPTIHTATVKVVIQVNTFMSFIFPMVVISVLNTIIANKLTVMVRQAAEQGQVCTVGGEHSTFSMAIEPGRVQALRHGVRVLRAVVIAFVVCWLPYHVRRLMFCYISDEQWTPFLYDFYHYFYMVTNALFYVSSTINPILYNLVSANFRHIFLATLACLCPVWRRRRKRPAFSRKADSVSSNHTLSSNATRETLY
# MC4R ag barr: MC4R agonists recruiting beta-arrestin, primary screen, cell-based, luminescence, agonist arm of biased-ligand search; Melanocortin receptor 4 (Homo sapiens), P32245; U2OS MC4R beta-arrestin complementation; percent of melanotan II response, DMSO zero; activation, % at 8.9 µM; 360,000 compounds, 0.98% hits; AID 540308, 2011;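 active means activation above a per-plate cutoff, the mean activation of sample wells on that plate plus 3 SD, cut at about 8% in these data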
# TAG inh: inhibitors of triacylglycerol accumulation, primary screen, cell-based, uHTS, fluorescence, H9c2; 230,000 compounds, 0.66% hits; H9c2 cells, Nile Red lipid (TAG) fluorescence; cells loaded with 200 µM oleic acid; AID 651582, 2012; inhibition, % at 12.5 µM;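 active means pattern-corrected inhibition of lipid staining of at least 50% with the nuclear-stain viability signal not falling by more than 50%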;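 further: 0% = DMSO wells and 100% = triacsin C control wells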
# aDG glyco act: activators of alpha-DG glycosylation, primary screen, uHTS, Pro5-aDG cells, AlphaScreen | activation, % at 10 µM | alpha-DG glycosylation AlphaScreen (IIH6); 0% Pro5, 100% B10-LARGE cell signal | AID 624168, 2012 | 360,000 compounds, 0.22% hits;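 active means activation of at least 8% versus controls, or a plate z-score of at least 8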;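 further: Pro5 are CHO cells carrying HIG-tagged alpha-DG that lacks glycosylation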
# TbMetRS confirm: T. brucei MetRS inhibitors, confirmation, biochemical, luminescence. shares compounds with Tb MetRS inh. T. brucei MetRS enzyme, luminescence (ATP depletion). inhibition, % at 11.9 µM. 1,400 compounds, 93% hits. AID 624412, 2012; in the data active means inhibition above about 7%
# Jurkat cytotox: Jurkat T cell cytotoxicity, cytotoxicity control for T. brucei MetRS inhibitor project, luminescence, high throughput; 1,400 compounds, 12% hits; shares compounds with Tb MetRS inh; inhibition, % at 8.3 µM; Jurkat cells viability, ATP luminescence; in the data active means inhibition above about 15%;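 further: 0% = vehicle and 100% = reference inhibitor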
# Tb MetRS inh FP: T. brucei MetRS inhibitors, orthogonal assay for T. brucei MetRS inhibitor project, biochemical, fluorescence polarization; 1,400 compounds, 44% hits; AID 651607, 2012; shares compounds with Tb MetRS inh; purified T. brucei MetRS; inhibition, % at 11.9 µM; in the data active means inhibition above about 17%;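 further: 0% = vehicle wells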
# Starred values were filed as active, the others as inactive; x = not tested or not shown.
SMILES,MC4R antagonist,Tb MetRS inh,NTR1 ag,MC4R ag barr,TAG inh,aDG glyco act,TbMetRS confirm,Jurkat cytotox,Tb MetRS inh FP
Cn1nccc1-c1coc2c(C(=O)N3CCOCC3)cccc12,2.3,7.6*,x,-0.5,-6.5,-0.3,4.8,-9.5,1.5
N#Cc1ccc(Sc2nc3ccccc3[nH]2)cc1C#N,0.2,16.9*,5.4,-1.4,-19.4,1.8,28.9*,0.2,14.1
CC(C)[C@@H]1CN=C(N)N1C[C@@H]1CCCN1C[C@H](C)N1C[C@@H](Cc2ccccc2)N(CCc2ccc(Cl)c(Cl)c2)C1=N,11.9,-1.0,0.7,5.0,-36.4,-0.1,x,x,x
Nc1c(C(=O)Nc2ccc(S(=O)(=O)N3CCCC3)cc2)sc2nc3cc4c(cc3cc12)CCC4,18.6,0.5,x,-1.0,x,-0.5,x,x,x
Cc1ccc(C2CC2C(=O)NNC(=S)Nc2ccc(Cl)cc2)cc1 (configuration not stated),13.0,39.3*,-1.6,-0.8,x,0.0,66.5*,0.8,37.8*
Cc1ccc2nc(/C(C#N)=C\c3cc(O)ccc3[N+](=O)[O-])[nH]c2c1,2.0,13.7*,2.4,-2.4,-13.9,-0.4,38.0*,-7.0,9.1
Cc1cccc(CCNC(=O)c2cc(S(=O)(=O)N3CCCCC3)c[nH]2)c1,1.3,26.6*,2.1,-1.4,-2.8,0.7,46.2*,6.7,27.6*
CC1(Oc2cnc(Cl)c3ccccc23)CCN(Cc2ccc(-c3ccccn3)cc2)C1 (configuration not stated),0.9,-0.3,x,-0.1,-7.8,-0.3,x,x,x
CSC[C@H]1CN(c2ccccc2)C(=O)[C@@H]1CC(=O)Nc1ccc(Br)cc1,11.8,20.9*,x,3.4,1.6,1.0,36.2*,1.6,10.6
COC(=O)/C=C1\OCc2cc(OCc3ccccc3)ccc21,x,-0.1,x,x,x,0.4,x,x,x
CCCCCCOC(=O)c1ccc(N)cc1,-5.0,0.3,4.5,3.8,-8.6,0.1,x,x,x
Cc1ccc(N2C(=O)CC(N(CCc3ccccc3)C(=S)Nc3ccc(N(C)C)cc3)C2=O)cc1 (configuration not stated),20.4,73.9*,22.1,7.6,-3.6,0.4,45.8*,10.3,28.5*
CCNC(=O)C[C@@H]1CC[C@H]2[C@@H](COC[C@H](O)CN2C(=O)C2CC2)O1,x,-0.2,x,x,x,-0.1,x,x,x
CCOC(=O)c1[nH]c2ccc(OC)cc2c1NC(=O)c1nonc1C,-0.4,0.0,1.9,-1.0,13.7,-0.2,x,x,x
N#Cc1c(N)nc(SCC(=O)C23CC4CC(CC(C4)C2)C3)c(C#N)c1-c1ccc(Cl)cc1,15.7,-0.5,1.3,4.4,13.4,-0.3,x,x,x
CCOC(=O)c1[nH]c(COC(=O)CCCOc2ccccc2)c(C(=O)OCC)c1C,x,x,3.0,x,x,x,x,x,x
O=C(NCc1nc2ccccc2[nH]1)C1=C[C@@H](c2csc3ccccc23)C[C@@H](OCCCCO)O1,-4.7,72.2*,-0.7,0.2,1.2,-0.1,100.9*,-4.8,77.2*
COP(=O)(OC)C(Nc1cc(Cl)cc(Cl)c1)c1cccc(O)c1 (configuration not stated),5.6,5.7*,-1.5,-3.2,4.4,0.1,14.5*,-0.6,4.0
COc1cccc(CNC(=O)[C@@H]2CCCN2C(=O)[C@H]2CCCCN2C(=O)c2cccs2)c1,x,-0.2,x,x,x,0.1,x,x,x
CCc1nc2ccccc2n1CC(O)COc1ccc(NC(C)=O)cc1 (configuration not stated),14.9,-0.1,-2.1,-1.2,1.7,0.2,x,x,x
Fc1ccccc1NC(=S)NCCc1cccc(Cl)c1,2.6,6.0*,0.5,-2.8,-6.1,0.7,17.1*,5.8,8.9
C[C@@H]1C=C(C(=O)NCc2nc3ccccc3[nH]2)O[C@H](OCc2ccc(CO)cc2)C1,1.2,69.1*,3.8,-2.2,-15.2,0.2,95.9*,5.8,72.0*
O=C(/C(=C\c1ccccc1)c1nc2ccccc2[nH]1)c1ccc(Cl)cc1,4.0,9.7*,15.8,0.7,x,-0.6,3.8,78.8*,-0.3
O=C(NCc1nc2ccccc2[nH]1)C1=C[C@H](c2ccc(Br)cc2)C[C@H](OCc2ccc(CO)cc2)O1,12.2,65.9*,1.3,0.5,-5.2,0.0,98.2*,-3.5,74.6*
O=C(NCCCc1ccccc1)c1ccc(-n2cncn2)c([N+](=O)[O-])c1,-1.4,20.9*,-1.0,-2.6,-23.1,0.1,57.5*,-0.8,35.1*
SMILES,MC4R antagonist,Tb MetRS inh,NTR1 ag,MC4R ag barr,TAG inh,aDG glyco act,TbMetRS confirm,Jurkat cytotox,Tb MetRS inh FP
CC1(C)C2CCC1(CS(=O)(=O)NCc1ccc(Cl)cc1Cl)C(=O)C2 (configuration not stated),-2.2,7.6*,0.2,4.5,x,0.2,20.8*,-0.6,4.4
COc1ccccc1OCC(=O)Nc1ccc(Cl)cc1,18.7,0.2,-3.8,0.5,x,0.0,x,x,x
Nc1ccc(N2CCOCC2)c2nonc12,-4.8,26.5*,0.8,-2.9,6.0,0.4,4.5,-5.5,0.7
Cc1ccc(C)c(Sc2ccc(NC(=O)CCl)cc2)c1,x,x,3.4,x,x,x,x,x,x
O=C(N/N=C/c1ccc[nH]1)c1ccc(O)cc1,-3.0,0.7,0.5,-0.1,-4.2,-0.3,x,x,x
COc1cccc(C(C(=O)NC2CCCC2)N2CCN(c3cc(C)ccc3C)CC2)c1OC (configuration not stated),x,-0.8,x,x,x,0.2,x,x,x
CNc1nc(NCc2ccccc2)c2ccccc2n1,2.9,1.9,3.3,-1.8,x,1.4,x,x,x
O=C(Nc1cccc(S(=O)(=O)C(F)(F)F)c1)[C@@H]1O[C@H](CO)[C@@H](O)[C@H]1O,4.3,-0.3,x,-2.0,3.0,0.0,x,x,x
O=C1NC[C@@H](CCCCN2CCN(CCc3ccc(O)cc3)C(=O)C2=O)N(CCC2CCCCC2)C1=O,x,-0.5,x,x,x,0.0,x,x,x

# Screening results: PubChem, several laboratories
